What was measured:
[1] = test system: Rattus norvegicus; experiment: Concentration was measured in heart tissue of unfasted Fischer 344 rats administered intravenously after 60 minute (radiolabeled with [125I]-; format: ADME, organism-based; details: in vivo, iv, 1 h
Method in brief: (§1)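 Female Fischer 344 rats, 10-12 weeks old, 170-200 g, with food and water ad libitum. The 125I-fatty acid was taken up in ethanol, added dropwise to stirred 6% BSA at ~40 °C (final ethanol 10%), filtered, and given as 0.5 mL via lateral tail vein under ether anesthesia. Rats were killed by cervical fracture; blood was taken by cardiac puncture. Organs were rinsed, blotted, weighed and gamma-counted against injectate standards to give %ID/g. Five rats per time point.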

[2] = test system: Rattus norvegicus; experiment: Concentration was measured in liver tissue f unfasted Fischer 344 rats administered intravenously after 30 minute (radiolabeled with [123I]-; format: ADME, organism-based; details: in vivo, iv, 0.5 h
[3] = test system: Rattus norvegicus; experiment: Concentration was measured in liver tissue of unfasted Fischer 344 rats administered intravenously after 5 minute (radiolabeled with [125I]-; format: ADME, organism-based; details: in vivo, iv, 5 min; method in brief: as §1
[4] = test system: Rattus norvegicus; experiment: Concentration was measured in blood tissue of unfasted Fischer 344 rats administered intravenously after 5 minute (radiolabeled with [123I]-; format: ADME, organism-based; details: in vivo, iv, 5 min
[5] = test system: Rattus norvegicus; experiment: Concentration was measured in kidney tissue of unfasted Fischer 344 rats administered intravenously after 5 minute (radiolabeled with [125I]-; format: ADME, organism-based; details: in vivo, iv, 5 min; method in brief: as §1
[6] = test system: Rattus norvegicus; experiment: Concentration was measured in lungs tissue of unfasted Fischer 344 rats administered intravenously after 5 minute (radiolabeled with [123I]-; format: ADME, organism-based, Lung; details: in vivo, iv, 5 min
[7] = test system: Rattus norvegicus; experiment: Concentration was measured in heart tissue of unfasted Fischer 344 rats administered intravenously after 60 minute (radiolabeled with [123I]-; format: ADME, organism-based; details: in vivo, iv, 1 h
[8] = test system: Rattus norvegicus; experiment: Concentration was measured in kidney tissue of unfasted Fischer 344 rats administered intravenously after 60 minute (radiolabeled with [125I]-; format: ADME, organism-based; details: in vivo, iv, 1 h; method in brief: as §1
[9] = test system: Rattus norvegicus; experiment: Concentration was measured in mean heart/blood tissue of fasted Fischer 344 rats administered intravenously after 30 minute (radiolabeled with [125I]-; details: in vivo, iv, 0.5 h
[10] = test system: Rattus norvegicus; experiment: Concentration was measured in lungs tissue of unfasted Fischer 344 rats administered intravenously after 4 hr (radiolabeled with [125I]-; format: ADME, organism-based, Lung; details: in vivo, iv
[11] = test system: Rattus norvegicus; experiment: Concentration was measured in lungs tissue of unfasted Fischer 344 rats administered intravenously after 30 minute (radiolabeled with [125I]-; format: ADME, organism-based, Lung; details: in vivo, iv, 0.5 h; method in brief: as §1
[12] = test system: Rattus norvegicus; experiment: Concentration was measured in kidney tissue of unfasted Fischer 344 rats administered intravenously after 5 minute (radiolabeled with [123I]-; format: ADME, organism-based; details: in vivo, iv, 5 min
[13] = test system: Rattus norvegicus; experiment: Concentration was measured in mean heart/blood tissue of unfasted Fischer 344 rats administered intravenously after 4 hr (radiolabeled with [123I]-; format: ADME, organism-based; details: in vivo, iv
[14] = test system: Rattus norvegicus; experiment: Concentration was measured in mean heart/blood tissue of unfasted Fischer 344 rats administered intravenously after 4 hr (radiolabeled with [125I]-; format: ADME, organism-based; details: other tissue, iv
[15] = test system: Rattus norvegicus; experiment: (§2) Concentration was measured in tissue of unfasted Fischer 344 rats administered intravenously after 60 minute (radiolabeled with [123I]-; format: ADME, organism-based; details: in vivo, iv, 1 h
[16] = test system: Rattus norvegicus; experiment: Concentration was measured in thyroid tissue of fasted Fischer 344 rats administered intravenously after 30 minute (radiolabeled with [123I]-; details: in vivo, iv, 0.5 h
[17] = test system: Rattus norvegicus; experiment: Concentration was measured in blood tissue of unfasted Fischer 344 rats administered intravenously after 30 minute (radiolabeled with [125I]-; format: ADME, organism-based; details: in vivo, iv, 0.5 h, in the assay text read “fasted” for “unfasted”
[18] = test system: Rattus norvegicus; experiment: Concentration was measured in liver tissue f unfasted Fischer 344 rats administered intravenously after 30 minute (radiolabeled with [125I]-; format: ADME, organism-based; details: in vivo, iv, 0.5 h; method in brief: as §1
[19] = test system: Rattus norvegicus; experiment: Concentration was measured in kidney tissue of unfasted Fischer 344 rats administered intravenously after 4 hr (radiolabeled with [123I]-; format: ADME, organism-based; details: in vivo, iv
[20] = test system: Rattus norvegicus; experiment: Concentration was measured in liver tissue of unfasted Fischer 344 rats administered intravenously after 5 minute (radiolabeled with [123I]-; format: ADME, organism-based; details: in vivo, iv, 5 min
[21] = test system: Rattus norvegicus; experiment: Concentration was measured in blood tissue of unfasted Fischer 344 rats administered intravenously after 60 minute (radiolabeled with [123I]-; format: ADME, organism-based; details: in vivo, iv, 1 h
[22] = test system: Rattus norvegicus; experiment: Concentration was measured in mean heart/blood tissue of fasted Fischer 344 rats administered intravenously after 5 minute (radiolabeled with [123I]-; details: in vivo, iv, 5 min
[23] = test system: Rattus norvegicus; experiment: Concentration was measured in blood tissue of unfasted Fischer 344 rats administered intravenously after 30 minute (radiolabeled with [123I]-; format: ADME, organism-based; details: in vivo, iv, 0.5 h
[24] = test system: Rattus norvegicus; experiment: Concentration was measured in mean heart/blood tissue of fasted Fischer 344 rats administered intravenously after 30 minute (radiolabeled with [123I]-; details: in vivo, iv, 0.5 h
[25] = test system: Rattus norvegicus; experiment: Concentration was measured in liver tissue of fasted Fischer 344 rats administered intravenously after 4 hr (radiolabeled with [125I]-; details: in vivo, iv
[26] = test system: Rattus norvegicus; experiment: Concentration was measured in lungs tissue of unfasted Fischer 344 rats administered intravenously after 4 hr (radiolabeled with [123I]-; format: ADME, organism-based, Lung; details: in vivo, iv
[27] = test system: Rattus norvegicus; experiment: Concentration was measured in heart tissue of unfasted Fischer 344 rats administered intravenously after 5 minute (radiolabeled with [123I]-; format: ADME, organism-based; details: in vivo, iv, 5 min
[28] = test system: Rattus norvegicus; experiment: (§3) Concentration was measured in tissue of unfasted Fischer 344 rats administered intravenously after 60 minute (radiolabeled with [125I]-; format: ADME, organism-based; details: in vivo, iv, 1 h
Method in brief: (§4)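 Female Fischer 344 rats, 10–12 weeks old (170–200 g), with food and water ad libitum, five per time point. The radioiodinated fatty acid was dissolved in ethanol, added to 6% BSA at ~40 °C (final 10% ethanol), filtered, and injected into a lateral tail vein (0.5 mL) under ether anesthesia. Blood was taken by cardiac puncture; organs were rinsed, blotted, weighed and gamma-counted against injectate standards. Output is % injected dose/g.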

[29] = test system: Rattus norvegicus; experiment: Concentration was measured in blood tissue of unfasted Fischer 344 rats administered intravenously after 4 hr (radiolabeled with [123I]-; format: ADME, organism-based; details: in vivo, iv
[30] = test system: Rattus norvegicus; experiment: as §2; format: ADME, organism-based; details: in vivo, iv, 1 h; remark: listed apart in the source
[31] = test system: Rattus norvegicus; experiment: Concentration was measured in thyroid tissue of unfasted Fischer 344 rats administered intravenously after 5 minute (radiolabeled with [123I]-; format: ADME, organism-based, Thyroid gland; details: in vivo, iv, 5 min
[32] = test system: Rattus norvegicus; experiment: Concentration was measured in blood tissue of unfasted Fischer 344 rats administered intravenously after 5 minute (radiolabeled with [125I]-; format: ADME, organism-based; details: in vivo, iv, 5 min; method in brief: as §1
[33] = test system: Rattus norvegicus; experiment: Concentration was measured in kidney tissue of unfasted Fischer 344 rats administered intravenously after 60 minute (radiolabeled with [123I]-; format: ADME, organism-based; details: in vivo, iv, 1 h
[34] = test system: Rattus norvegicus; experiment: Concentration was measured in mean heart/blood tissue of fasted Fischer 344 rats administered intravenously after 5 minute (radiolabeled with [125I]-; details: in vivo, iv, 5 min
[35] = test system: Rattus norvegicus; experiment: as §3; format: ADME, organism-based; details: in vivo, iv, 1 h; method in brief: as §4; remark: listed apart in the source
[36] = test system: Rattus norvegicus; experiment: Concentration was measured in heart tissue of unfasted Fischer 344 rats administered intravenously after 30 minute (radiolabeled with [123I]-; format: ADME, organism-based; details: in vivo, iv, 0.5 h
[37] = test system: Rattus norvegicus; experiment: Concentration was measured in thyroid tissue of unfasted Fischer 344 rats administered intravenously after 30 minute (radiolabeled with [125I]-; format: ADME, organism-based, Thyroid gland; details: in vivo, iv, 0.5 h, in the assay text read “fasted” for “unfasted”
[38] = test system: Rattus norvegicus; experiment: Concentration was measured in thyroid tissue of fasted Fischer 344 rats administered intravenously after 4 hr (radiolabeled with [123I]-; details: in vivo, iv
[39] = test system: Rattus norvegicus; experiment: Concentration was measured in blood tissue of unfasted Fischer 344 rats administered intravenously after 60 minute (radiolabeled with [125I]-; format: ADME, organism-based; details: in vivo, iv, 1 h; method in brief: as §1
[40] = test system: Rattus norvegicus; experiment: Concentration was measured in heart tissue of unfasted Fischer 344 rats administered intravenously after 4 hr (radiolabeled with [125I]-; format: ADME, organism-based; details: in vivo, iv

- Distribution [1]: 2.56%
- Distribution [2]: 3.49%
- Distribution [3]: 6.48%
- Distribution [4]: 0.74%
- Distribution [5]: 1.06%
- Distribution [6]: 1.54%
- Distribution [7]: 0.78%
- Distribution [8]: 1.3%
- Distribution [9]: 4.3%
- Distribution [10]: 0.81%
- Distribution [11]: 0.96%
- Distribution [12]: 1.12%
- Distribution [13]: 0.96%
- Distribution [14]: 2.6%
- Distribution [15]: 2.62%
- Distribution [16]: 65.3%
- Distribution [17]: 0.77%
- Distribution [18]: 4.53%
- Distribution [19]: 0.95%
- Distribution [20]: 4.87%
- Distribution [21]: 0.64%
- Distribution [22]: 4.8%
- Distribution [23]: 0.74%
- Distribution [24]: 1.6%
- Distribution [25]: 1.11%
- Distribution [26]: 1.23%
- Distribution [27]: 3.52%
- Distribution [28]: 2.94%
- Distribution [29]: 0.61%
- Distribution [30]: 102%
- Distribution [31]: 22.5%
- Distribution [32]: 0.91%
- Distribution [33]: 0.96%
- Distribution [34]: 5.4%
- Distribution [35]: 82.9%
- Distribution [36]: 1.19%
- Distribution [37]: 48.5%
- Distribution [38]: 392%
- Distribution [39]: 0.63%
- Distribution [40]: 1.38%
SMILES: CC(CCCCCCCCCCCCCC/C=C/I)CC(=O)O.O=C(O)CCCCCCCCCCCCCCCC/C=C/I (stereo not given)
